Results from different studies.
Cell line: HT-29
Observed: cell growth or viability

The inhibition of `O=C1Nc2ccc(Br)cc2/C1=N/NC(=O)c1cc2ccccc2[nH]1` is reported as 64.5% (30 µM).
`COc1ccc(C(=O)/C=C/c2cccc3ccccc23)cc1S(N)(=O)=O` has an inhibition of 140% (SRB; 10 µM).
For `COc1ccc(C2=Nn3c(NN=C4C(=O)Nc5ccc(Cl)cc54)nnc3SC2)cc1`, the inhibition was 27% (SRB; 10 µM).
For `COc1ccc(C(=O)/C=C/c2cccnc2)cc1S(N)(=O)=O`, the inhibition was 76% (SRB; 10 µM).
With `COc1ccc2c(c1)/C(=N/NC(=O)c1cc3ccccc3[nH]1)C(=O)N2C` the inhibition was 90.8% (30 µM).
The inhibition of `COc1ccc(-c2nc(NN=C3C(=O)Nc4ccc(F)cc43)c3ccccc3n2)cc1OC` is reported as 9.6% (30 µM).
With `COc1ccc(C(=O)/C=C/c2ccc3ccccc3c2)cc1S(N)(=O)=O` the inhibition was 126% (SRB; 10 µM).
With `CN1C(=O)/C(=N\NC(=O)c2cc3ccccc3[nH]2)c2ccccc21` the inhibition was 78.5% (30 µM).
`COc1ccc(C2=Nn3c(NN=C4C(=O)Nc5ccc(OC)cc54)nnc3SC2)cc1` has an inhibition of 24% (SRB; 10 µM).
With `COc1cc2ncnc(NN=C3C(=O)Nc4ccc(Br)cc43)c2cc1OC` the inhibition was 18.6% (10 µM).
With `COc1ccc(C(=O)/C=C/c2ccccc2Br)cc1S(N)(=O)=O` the inhibition was 117% (SRB; 10 µM).
`COc1cc2ncnc(NN=C3C(=O)Nc4ccccc43)c2cc1OC` has an inhibition of 38.7% (30 µM).
For `O=C1Nc2ccc(F)cc2/C1=N/NC(=O)c1cc2ccccc2[nH]1`, the inhibition was 13.9% (30 µM).
`Cn1c(=O)c(NN=C2C(=O)Nc3ccc(Cl)cc32)nc2ccccc21` gave an inhibition of 16.1% (30 µM).
With `CN1C(=O)/C(=N\NC(=O)c2cc3ccccc3[nH]2)c2cc(Br)ccc21` the inhibition was 95.2% (30 µM).
With `COc1ccc(C(=O)/C=C/c2cccc(Cl)c2Cl)cc1S(N)(=O)=O` the inhibition was 106% (SRB; 10 µM).
The inhibition of `COc1ccc2c(c1)C(=NNc1nc3ccccc3n(C)c1=O)C(=O)N2` is reported as 48.5% (30 µM).
`COc1ccc(C(=O)/C=C/c2cc3c(cc2Br)OCO3)cc1S(N)(=O)=O` has an inhibition of 100% (SRB; 10 µM).
`COc1cc2ncnc(NN=C3C(=O)Nc4ccc(C)cc43)c2cc1OC` has an inhibition of 49.3% (30 µM).
`O=C1Nc2ccc(Cl)cc2/C1=N/NC(=O)c1cc2ccccc2[nH]1` gave an inhibition of 29.4% (30 µM).
